DENV2 CPE: DENV2-induced cell death inhibition. CPE inhibition, % at 9.99 µM. AID 651640. DENV2-infected cells, cytopathic effect rescue, plate reader. 1.7% of 350,000 active; in the data active means CPE inhibition above about 20%, passing the limit was not always enough; inconclusive means no clear call, values can overlap the other calls; tested in BHK-21 cells
FGF22 binding: shifts melting point of recombinant human FGF22 | activity (Tm shift, normalised), % at 9.99 µM | 1.5% of 340,000 active | recombinant FGF22 thermal shift, SYPRO orange fluorescence; percent of sucrose octasulfate shift, DMSO zero | Q9HCT0;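 active means mean Tm shift, scaled 0 neutral to 100 positive control, at about 1.3% or above, every replicate too, limit read from the data; inconclusive means no clear call, values can overlap the other calls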
Target sequence (Q9HCT0 whole entry, looked up): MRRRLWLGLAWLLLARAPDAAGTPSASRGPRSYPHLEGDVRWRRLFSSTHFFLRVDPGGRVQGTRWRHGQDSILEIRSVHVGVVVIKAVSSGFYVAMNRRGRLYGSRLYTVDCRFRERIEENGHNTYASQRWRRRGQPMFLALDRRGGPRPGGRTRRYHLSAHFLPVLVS
F508del corr: correctors of CFTR F508del function in bronchial epithelial cells; CFBE cells, YFP halide quenching; stimulated with forskolin plus potentiator P3; % fluorescence drop versus neutral controls; activity (quench increase), % at 7.58 µM; 0.36% of 350,000 active;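 active means mean added fluorescence quench of at least 8% versus neutral control, with both replicates also reaching 8%; inconclusive means only one of the mean or replicate conditions met; inactive means mean below 8% and not both replicates reaching 8%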;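 further: cells transiently co-express mutant CFTR-F508del with the halide-sensitive YFP; corrector assay measuring rescue of mutant channel to the surface after 24 h compound exposure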
E-sel inducer: induces E-selectin expression in human endothelial cells | P16581 | HUVEC E-selectin immunofluorescence imaging; normalized: neutral wells 0, TNF-alpha wells 100 | activation, % at 7.58 µM | 0.37% of 260,000 active | AID 686992;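 active means mean E-selectin-positive cell signal at least 10% of the positive control, reached in at least 60% of replicates, without over 20% cell loss; inconclusive means no rule given, readout overlaps actives, possibly toxicity-flagged; inactive means the rest, including those meeting only one limit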
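material = human umbilical vein endothelial cells (HUVEC), E-selectin induction | quantity = 3,000 cells/well | medium = EGM-2 growth medium on 0.1% gelatin-coated wells | technique = immunofluorescence imaging | read-out basis = % PE-positive cells | control set = TNF-alpha positive control, DMSO neutral control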
ERAP1 inh: blocks human ERAP1 aminopeptidase activity; Q9NZ08; recombinant ERAP1, Leu-AMC fluorescence, 60 min; inhibition, % at 10.7 µM; 0.15% of 340,000 active; AID 652197;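 active means mean replicate inhibition of at least 30%, or all replicates individually reaching that 30% level; inactive means mean below 30% and not every replicate reaching it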
Of the large screens only hits and unclear results are named; the others gave an inactive call; ! = not active in a repeat. In the library only some 3.7% were active in any assay of this set; here they are far more common.

C[C@@H]1CN([C@H](C)CO)S(=O)(=O)c2ccc(C#Cc3ccncc3)cc2O[C@@H]1CN(C)CC1CC1	none
COc1ccc(CNC(=O)C2(C)Cc3ccccc3C(=O)O2)cc1 (stereo unspecified)	FGF22 binding 43.6 (no result: E-sel inducer)
CCN(C[C@H]1[C@H](c2ccc(-c3ccccc3)cc2)[C@H](CO)N1C(C)=O)C(C)=O	none
O=C(C[C@H]1C[C@H]2c3cc(NS(=O)(=O)c4ccccc4)ccc3O[C@H]2[C@H](CO)O1)NC1CCCCC1	none
CC(C)CC#Cc1ccc2c(c1)O[C@@H](CN(C)C(=O)Nc1ccccc1)[C@@H](C)CN([C@@H](C)CO)S2(=O)=O	none
COc1ccccc1C#Cc1ccc2c(c1)[C@H]1[C@H](CCN1C(=O)c1ccncc1)[C@H](CO)N2	DENV2 CPE 36 (no result: E-sel inducer, ERAP1 inh)
O=C(Cc1ccccc1)NCC(=O)OCC(=O)c1ccccc1Cl	FGF22 binding 112
CCCC(=O)Nc1ccc2c(c1)C(=O)N(C)C[C@@H](OC)[C@@H](C)CN(C(=O)CN(C)C)[C@H](C)CO2	none
O=C(CSc1ncnc2sc(-c3ccccc3)cc12)NC1CCS(=O)(=O)C1 (stereo unspecified)	FGF22 binding 43
CCOC(=O)C1=CC[C@@H](c2ccc(OC)cc2)N(S(=O)(=O)c2ccc(C)cc2)[C@H]1CC	none
CCCNC(=O)N1[C@@H](CO)[C@@H](c2ccccc2)[C@@H]1CNC(=O)c1ccccc1	none
Cc1ccc(S(=O)(=O)Nc2ccc3c(c2)CC(=O)N([C@H](C)CO)C[C@@H](C)[C@H](CN(C)C(=O)NC(C)C)O3)cc1	none
CC(C)CC#Cc1ccc([C@@H]2[C@H]3CN(C(=O)NC4CCCCC4)CC(=O)N3[C@H]2CO)cc1	none (no result: FGF22 binding)
O=C(C[C@H]1C=C[C@@H](NS(=O)(=O)c2ccc(F)cc2)[C@@H](CO)O1)NCc1ccc(Cl)c(Cl)c1	none
Cc1cccc(N2CCN(C(C(=O)NCc3ccccc3)c3ccc(F)cc3)CC2)c1C (stereo unspecified)	DENV2 CPE 59
CC(C)NC(=O)Nc1ccc2c(c1)C(=O)N([C@@H](C)CO)C[C@H](C)[C@H](CN(C)C)O2	none
O=C(NCCN1CCOCC1)c1ccc(CSc2nc3ccncc3n2Cc2ccc(F)cc2)cc1	FGF22 binding 44 (no result: E-sel inducer)
CCN1[C@H](C(=O)NCCCN(C)C)[C@@H](CO)[C@@H]2Cn3c(ccc(C4=CCCC4)c3=O)[C@@H]21	none (no result: FGF22 binding)
O=C(NCc1nnnn1-c1ccc(Cl)cc1)C(=O)c1c[nH]c2ccccc12	F508del corr 11
COc1ccc(CN(C)C[C@@H]2OCCCC[C@@H](C)Oc3ccc(NC(=O)Nc4ccc(F)cc4)cc3C(=O)N([C@@H](C)CO)C[C@@H]2C)cc1	none
C[C@@H]1CN([C@H](C)CO)C(=O)CCCn2cc(nn2)CO[C@H]1CN(C)C(=O)Nc1ccccc1C(F)(F)F	DENV2 CPE 48!
CCOc1ccc(CN(C)CC(=O)Nc2cc(C)c(C)cc2[N+](=O)[O-])cc1	DENV2 CPE inconclusive, FGF22 binding 43
COc1ccc(/C=C/C(=O)O)cc1	none (no result: E-sel inducer)
Cc1ccc(NC(=O)c2ccc(Br)o2)c([N+](=O)[O-])c1	none (no result: E-sel inducer)
CC(NC(=O)c1ccccc1)C(=O)OCn1nnc2ccccc2c1=O (stereo unspecified)	DENV2 CPE 33.2 (no result: E-sel inducer)
COc1ccc(NC(=O)N(C)C[C@@H]2Oc3ncccc3C(=O)N([C@H](C)CO)C[C@@H]2C)cc1	none
CCCN1C[C@H](C)[C@H](OC)CN(C)C(=O)c2ccc(NC(=O)c3cnccn3)cc2OC[C@H]1C	none
C[C@@H]1CN([C@H](C)CO)C(=O)c2cc(C3=CCCC3)cnc2O[C@H]1CN(C)C(=O)c1ccc2c(c1)OCO2	none
C/C=C/c1ccccc1[C@H]1[C@@H](C#N)N(C(=O)CN2CCOCC2)[C@@H]1CO	DENV2 CPE 39 (no result: FGF22 binding)
COCCNc1nc(NCc2ccc(C(C)C)cc2)c2sccc2n1	FGF22 binding 23
COc1ccc(-c2nc(NC(C)=O)sc2-c2ccc(OC)cc2)cc1	FGF22 binding 43.5
CC(C)CC#Cc1ccc([C@@H]2[C@@H](CO)N3CCCCN(S(=O)(=O)Cc4ccccc4)C[C@@H]23)cc1	DENV2 CPE 22
C[C@@H](NC(=O)c1ncn(C)c1C(=O)N[C@H](C)c1ccccc1)c1ccccc1	DENV2 CPE 89.8
O=C(c1ccc(F)cc1)N1CCCCN2[C@H](C1)[C@H](c1ccc(C#CC3(O)CCCC3)cc1)[C@@H]2CO	DENV2 CPE 42
CC1=CC(=O)c2ccccc2C1=O	none
COc1ccc(CN(C)C[C@H]2Oc3ccc(NC(=O)Nc4ccc5c(c4)OCO5)cc3C(=O)N([C@H](C)CO)C[C@H]2C)cc1	none
C[C@H]1CN([C@@H](C)CO)S(=O)(=O)c2ccc(/C=C/c3ccccc3)cc2O[C@H]1CN(C)C(=O)Nc1cc(F)ccc1F	FGF22 binding 1.8
CCC(=O)Nc1ccc2c(c1)OC[C@@H](C)NC[C@H](C)[C@@H](OC)CN(C)C2=O	DENV2 CPE 28 (no result: F508del corr)
CCCC(=O)Nc1ccc2c(c1)C(=O)N(C)[C@H]1CC[C@@H](CC(=O)NCCc3ccccc3)O[C@@H]1CO2	none (no result: DENV2 CPE, FGF22 binding, ERAP1 inh)
C[C@@H]1CN([C@@H](C)CO)C(=O)Cc2cc(NS(=O)(=O)c3cccs3)ccc2O[C@@H]1CN(C)Cc1ccc(Oc2ccccc2)cc1	none
C[C@H]1CN([C@@H](C)CO)C(=O)c2cc(C#Cc3ccncc3)cnc2O[C@@H]1CN(C)CC1CCOCC1	none
Cc1ccc(S(=O)(=O)Nc2ccc3c(c2)CC(=O)N([C@H](C)CO)C[C@H](C)[C@H](CN(C)S(=O)(=O)c2cccs2)O3)cc1	none
Cc1sc2ncnc(Nc3ccc(O)cc3)c2c1C	none (no result: ERAP1 inh)
CC(C)NC(=O)Nc1ccc2c(c1)C(=O)N(C)[C@@H]1CC[C@@H](CC(=O)NCC(F)(F)F)O[C@@H]1CO2	E-sel inducer 105 (no result: ERAP1 inh)
CNS(=O)(=O)c1ccc2nc(NC(=O)/C=C/c3ccco3)sc2c1	FGF22 binding 43.2
O=C(NCC1CCCCC1)[C@@H]1[C@@H](CO)[C@@H]2Cn3c(ccc(-c4ccccc4)c3=O)[C@H]1N2	none
N#C/C(=C\c1ccc2c(c1)OCCO2)C(=O)NC1CCCCC1	DENV2 CPE 62 (no result: F508del corr, E-sel inducer)
O=C(CNC(=O)c1ccccc1)OCc1nc2ccccc2s1	FGF22 binding 43 (no result: E-sel inducer)
COc1cccc(-n2c(C)cc(/C=C3/C(=N)N4C(=NC3=O)SN=C4S(C)(=O)=O)c2C)c1	DENV2 CPE inconclusive, FGF22 binding 1.4 (no result: E-sel inducer)
CC1=NN(c2ccc(C)c(C)c2)C(=O)/C1=C\C=C\c1ccc([N+](=O)[O-])o1	FGF22 binding 43.3 (no result: E-sel inducer)
C[C@@H]1CCCCO[C@H](CN(C)Cc2ccc(C(F)(F)F)cc2)[C@H](C)CN([C@H](C)CO)C(=O)c2cc(NC(=O)C3CCCCC3)ccc2O1	none (no result: ERAP1 inh)
C[C@@H]1CN([C@H](C)CO)C(=O)c2cc(NC(=O)CCN3CCOCC3)ccc2O[C@@H]1CN(C)Cc1ccc(C(F)(F)F)cc1	E-sel inducer 178
